A selection: hits, their analogues and other compounds. The true share with any hit is near 3.5%.
MrgX1 allo act = positive allosteric modulators of MrgX1, primary screen, HEK293 cells, Fluo-4 calcium flux; Mas-related G-protein coupled receptor member X1 (Homo sapiens), Q96LB2; FDSS; active compounds read high; B-score at 10 µM; hit rate 0.63% among 310,000; AID 588675, 2011;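 active = plate-corrected calcium response at least 3 library SD above typical, normal starting fluorescence, not activating the receptor alone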;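 note: compound read alongside a low EC10 to EC30 dose of BAM8-22 agonist; peak minus trough fluorescence over baseline measured at the second addition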
Target sequence (Q96LB2 whole entry, looked up): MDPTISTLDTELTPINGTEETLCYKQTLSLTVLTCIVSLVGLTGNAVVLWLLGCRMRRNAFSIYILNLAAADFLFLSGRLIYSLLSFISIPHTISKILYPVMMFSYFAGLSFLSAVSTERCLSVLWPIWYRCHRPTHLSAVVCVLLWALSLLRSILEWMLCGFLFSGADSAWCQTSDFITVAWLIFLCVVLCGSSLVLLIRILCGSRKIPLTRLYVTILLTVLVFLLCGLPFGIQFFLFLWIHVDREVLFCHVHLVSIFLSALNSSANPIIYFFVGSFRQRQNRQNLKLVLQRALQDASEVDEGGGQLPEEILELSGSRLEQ
RGS4 inh = RGS4 inhibitors, primary screen, cell-based, HEK293 M3R inducible RGS4, calcium flux | Fluo-4 calcium flux; active compounds read high; triggered by carbachol at its EC20 | hit rate 0.45% among 310,000 | B-score at 10 µM;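 active = B-score, a plate-corrected calcium signal, over three deviations above library mean, with baseline fluorescence within five deviations of library mean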;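 note: RGS4 expression induced by doxycycline in cells with stable M3 receptor; B-score is computed from the integrated fluorescence ratio over baseline after carbachol; higher B-score means a larger calcium signal and so more RGS4 inhibition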
Target sequence (P49798 whole entry, looked up): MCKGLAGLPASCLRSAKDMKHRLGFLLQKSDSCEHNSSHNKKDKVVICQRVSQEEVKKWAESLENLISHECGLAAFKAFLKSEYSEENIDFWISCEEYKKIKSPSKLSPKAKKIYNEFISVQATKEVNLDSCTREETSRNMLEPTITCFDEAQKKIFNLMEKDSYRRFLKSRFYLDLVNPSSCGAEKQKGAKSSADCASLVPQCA
MrgX1 antag = antagonists of human MrgX1 receptor, primary screen, HEK293 cells, Fluo-4 calcium flux; Mas-related G-protein coupled receptor member X1 (Homo sapiens), Q96LB2; BAM8-22 antagonism; active compounds read low; hit rate 1.3% among 310,000; B-score at 10 µM;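 active = calcium-response B-score plate-corrected more than 3 library SD below zero, starting fluorescence within 5 deviations, no agonist response on first addition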;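 note: peak minus trough fluorescence over baseline after final BAM8-22 challenge near maximal dose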
MrgX1 ag = agonists of human MrgX1 receptor, primary screen, HEK293 cells, Fluo-4 calcium flux; hit rate 0.44% among 310,000; B-score at 10 µM; Mas-related G-protein coupled receptor member X1 (Homo sapiens), Q96LB2; AID 588627, 2011; Fluo-4 calcium fluorescence, agonist mode; active compounds read high;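 active = calcium response B-score plate-corrected fluorescence ratio at least 3 library SD, with starting fluorescence B-score inside 5 SD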
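Assay system: stable human MrgX1 HEK293 cell line. Quantity: 15,000 cells per well. Schedule: cells plated overnight, dye loaded 0.5 h 37 °C, 0.5 h room temperature. Detection: Fluo-4 NW calcium-flux fluorescence, kinetic read. Read-out basis: peak-minus-minimum fluorescence over baseline, converted to B scores. Control set: positive and negative control wells on each plate.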
RGS4 pot = RGS4 potentiators or activators, primary screen, cell-based, HEK293 M3R inducible RGS4, calcium flux. B-score at 10 µM. carbachol calcium flux Fluo4; active compounds read low. hit rate 0.92% among 310,000;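 active = B-score of the integrated calcium signal more than 4 SD below the library mean, with starting fluorescence not abnormally high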;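 note: negative B-score means reduced calcium response which marks RGS4 activation or potentiation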
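Reagent: ECmax carbachol challenge; Test system: M3R-expressing HEK293 line, RGS4 induced by doxycycline; Schedule: overnight RGS4 induction, 30 min dye load 37 °C, 20 min compound RT; Detection: calcium dye Fluo4 fluorescence; Read-out: Agonist-evoked peak-minus-minimum fluorescence over baseline, integrated ratio, B score.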
RGS4 inh valid = enhanced carbachol calcium response, M3R/RGS4 cells, RGS4 inhibitor project, cell-based, validation screen, HEK293 M3R/RGS4, calcium flux; AID 492999, 2010; calcium response, % at 10 µM; hit rate 65% among 1,700; carbachol calcium Fluo-4 fluorescence; carbachol added at its EC20; 0 = buffer wells, 100 = carbachol control; shares compounds with RGS4 inh;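 active = duplicate-averaged calcium response above the buffer-only control mean plus 5 SD of those controls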;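 note: integrated fluorescence ratio F max minus min over baseline F0; higher response in RGS4-induced cells means RGS4 inhibition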
M3R Ca ctr = carbachol calcium response in non-induced M3R cells, confirmation, counter-screen for RGS4 inhibitor project, cell-based, HEK293 M3R; activity (percent), % at 10 µM; carbachol calcium Fluo-4; submaximal (EC20) carbachol stimulus; buffer wells 0%, carbachol control wells 100%; hit rate 20% among 1,900; shares compounds with RGS4 inh; call rule not given here;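 note: RGS4 induction absent so cells express M3R without RGS4; higher means more calcium signal and flags a non-specific hit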
M3R basal Ca ctr = signal in non-induced cells without carbachol, RGS4 inhibitor counter-screen; HEK293 M3R/RGS4 non-induced, Fluo-4 calcium, no carbachol; normalised: buffer wells 0%, carbachol wells 100%; hit rate 22% among 1,900; shares compounds with RGS4 inh; calcium response (agonist-mode artifact), % at 10 µM;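 active = duplicate-averaged calcium rise in uninduced cells above buffer wells' mean plus 5 SD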
Numbers without * were called inactive; i = inactive; . = not tested or not shown.

SMILES	MrgX1 allo act	RGS4 inh	MrgX1 antag	MrgX1 ag	RGS4 pot	RGS4 inh valid	M3R Ca ctr	M3R basal Ca ctr
COc1ccc(N2C(=O)CC(Sc3ncn[nH]3)C2=O)c(OC)c1 (stereo not drawn)	i	12*	i	i	i	22%*	i	i
Cc1cccn2c(=O)nc(SCC(=O)N3CCC(Cc4ccccc4)CC3)nc12	i	i	i	i	i	.	.	.
CC1=CC(C2CC(=O)N(c3ccc(C)cc3)C2=O)CC2C(=O)N(c3ccc(C)cc3)C(=O)C12 (stereo not drawn)	i	i	i	i	i	.	.	.
CCOc1ccc(S(=O)(=O)N2CCOCC2)cc1NC(=O)c1ccc(N2CCCC2=O)cc1	i	i	i	i	i	.	.	.
Oc1ccc(C23CC4CC(CC(C4)C2)C3)cc1O	i	22*	i	i	i	16%*	52%*	15%*
COc1nc(N/N=C/c2ccc(C)cc2)nc(N2CCCCC2)n1	i	i	i	i	i	.	.	.
Cc1c(NC(=O)COC(=O)CSc2ccc(C(N)=O)cc2[N+](=O)[O-])c(=O)n(-c2ccccc2)n1C	i	i	i	i	i	.	.	.
O=C(c1cccn2c(=O)c3ccccc3nc12)N1CCN(Cc2ccc3c(c2)OCO3)CC1	i	i	i	i	i	.	.	.
Cc1onc(-c2ccccc2)c1NC(=O)N(CCC#N)Cc1ccccc1	i	6.3*	i	i	i	i	i	i
Cn1ncc(S(=O)(=O)Cc2ccccc2)c(Cl)c1=O	i	26*	i	i	i	42%*	i	i
Cc1cc2cc3c(=O)[nH]c(=O)[nH]c3nc2cc1C	i	i	i	i	i	.	.	.
O=C(COc1ccc(S(=O)(=O)N2CCOCC2)cc1Cl)NCc1ccccn1	i	i	i	i	i	.	.	.
COc1cc(C(=O)O)ccc1OCc1c(C)noc1C	i	i	i	i	i	.	.	.
O=C(NCc1ccco1)Nc1ccc2nsnc2c1	i	6.5*	i	i	i	i	i	i
CCS(=O)(=O)c1ncc(Cl)c(C(=O)Nc2ccc(S(=O)(=O)N3CCC(C)CC3)cc2)n1	i	i	i	i	i	.	.	.
Cc1cc(C(=O)N/N=C/c2ccc(N(C)C)o2)cs1	i	8.7*	i	i	i	i	i	i
COC(=O)c1sc(-c2ccc(Cl)cc2)cc1NC(=O)CSCC(=O)O	i	i	i	i	i	.	.	.
COc1cc(C2(c3ccc(O)c(OC)c3)C(=O)Nc3c(Br)cc(Br)cc32)ccc1O	i	i	i	i	i	.	i	34%*
C=C1C(=O)[C@@]23[C@H](O)C[C@@H]4C(C)(C)CC[C@H](O)[C@@]4(C)[C@@H]2CC[C@@H]1[C@H]3O	i	4.9*	i	i	i	i	i	i
CCc1nn(C(C)C(=O)NCCc2ccccc2)c(=O)c2cc3occc3n12 (stereo not drawn)	i	i	i	i	i	.	.	.
CN1CCN(S(=O)(=O)c2cccc(C(=O)NCc3ccc(Cl)cc3)c2)CC1	i	i	i	i	i	.	.	.
CC(=O)NC1(c2ccccc2)CCN(CC(=O)N2CCC(C)CC2)CC1	i	i	i	i	i	.	.	.
O=C1CCCc2nc(N3CCN(C(=O)c4ccco4)CC3)ncc21	i	i	i	i	i	.	.	.
COc1cc(CN2CCc3ccc(NC(=O)CCc4ccccc4OC)cc3C2)ccc1O	i	i	i	i	i	.	.	.
CCCn1c(C(C)Nc2nc(-c3ccc(Cl)c([N+](=O)[O-])c3)cs2)nc2ccccc21 (stereo not drawn)	i	8*	i	i	i	16%*	i	i
SMILES	MrgX1 allo act	RGS4 inh	MrgX1 antag	MrgX1 ag	RGS4 pot	RGS4 inh valid	M3R Ca ctr	M3R basal Ca ctr
O[C@@H](c1cc(C(F)(F)F)nc2c(C(F)(F)F)cccc12)[C@H]1CCCCN1	i	5.7*	i	i	i	26%*	i	46%*
Cn1c(CC(=O)Nc2ccc(Cl)cc2)nnc1SCC(=O)N1CCOCC1	i	i	i	i	i	.	.	.
Cc1ccc(C(=O)/C=C/c2ccc3ncccc3c2)cc1	i	7.8*	i	i	i	22%*	36%*	i
CC(=O)OCCn1c(C)[n+](CCOC(C)=O)c2cc(Cl)c(Cl)cc21	i	i	i	i	i	.	.	.
CCCCc1ccc(N2C(=NC(=O)C3CCCO3)SC3CS(=O)(=O)CC32)cc1 (stereo not drawn)	i	i	i	i	i	.	.	.
CCOC(=O)c1sc(Nc2ccccc2)nc1C	i	i	i	i	i	.	.	.
COCCCNC(=S)N(CCCO)Cc1cc2cc3c(cc2[nH]c1=O)OCCO3	i	i	i	i	i	.	i	i
COCCCNC(=S)N(CCCO)Cc1cc2cc3c(cc2[nH]c1=O)OCO3	i	i	i	i	i	.	i	i
O=C(NCc1ccccc1)c1cccnc1Sc1ccccc1	i	i	i	i	i	.	.	.
c1ccc(N2CC[N+]3(CCCC3)CC2)nc1	i	i	i	i	i	.	.	.
CC1=C(CO)C(=O)OC([C@@H](C)C2CC[C@H]3C4C[C@H]5O[C@]56[C@@H](O)C=CC(=O)[C@]6(C)C4CC[C@]23C)C1 (stereo partly drawn)	i	13*	i	i	i	32%*	i	i
Cc1ccc(N(Cc2cc3ccc(C)cc3[nH]c2=O)C(=O)c2ccco2)cc1	i	i	i	i	i	i	i	i
COCCCNC(=S)N/N=C/c1ccc(OC)c(Br)c1	i	i	i	i	i	.	.	.
COc1cccc(NC(=O)NC2CCCCCCC2)c1	i	18*	i	i	i	i	i	i
